Assay results published in ChEMBL document CHEMBL4052605, “Lissoclibadin 1, a Polysulfur Aromatic Alkaloid from the Indonesian Ascidian Lissoclinum cf. badium, Induces Caspase-Dependent Apoptosis in Human Colon Cancer Cells and Suppresses Tumor Growth in Nude Mice” (J Nat Prod, 2017).
pIC50: −log10 of the molar value.

Legend:
Type in all cases: functional, cell-based
[1] = system: HCT-15; test: Antiproliferative activity against human HCT15 cells after 24 hrs by WST-1 assay; conditions: HCT-15, 24 h
Method in brief: (§1)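 WST-1 viability assay. Cells seeded at 5 × 10^3 per well and grown 24 h, then given lissoclibadins at 0.1−40 μM (etoposide 1.0−100 μM) in triplicate for 24 h. WST-1 added and absorbance read 4 h later at 450 nm, background subtracted at 650 nm. Viability expressed as % of control; IC50 taken as 50% inhibition of viability. Three experiments, mean ± SD.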

[2] = system: HeLa S3; test: Antiproliferative activity against human HeLaS3 cells after 24 hrs by WST-1 assay; conditions: HeLa S3, 24 h; method in brief: as §1
[3] = system: MCF7; test: Antiproliferative activity against human MCF7 cells after 24 hrs by WST-1 assay; conditions: MCF7, 24 h; method in brief: as §1
[4] = system: NCI-H28; test: Antiproliferative activity against human NCI-H28 cells after 24 hrs by WST-1 assay; conditions: NCI-H28, 24 h; method in brief: as §1

Compound: COc1cc(CCN(C)C)c2c(c1O)SSSSS2 [ISOLISSOCLINOTOXIN B]
- pIC50 [1]: 5.38
- pIC50 [2]: 5.23
- pIC50 [3]: 5.19
- pIC50 [4]: 5.19
